Rev-erbA mod: modulators of human Rev-erb alpha DNA binding; P20393; activity, % at 10 µM; AID 1259318; Rev-erbα–FITC-DNA binding, fluorescence polarization, 90 min; actives 0.79% (n = 370,000);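 active means activity above about 14%, limit read from the data; passing the limit was not always enough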;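 further: 0% = DMSO wells with 35 nM protein and 100% = DMSO wells with 750 nM protein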
NR2E3 ag-1: NR2E3 (human) agonism; inhibition of corepressor binding, % at 4.78 µM; AID 2300; actives 0.12% (n = 320,000); GST-NR2E3/biotin-RetCOR TR-FRET, 1536-well;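 active means percent inhibition above the cutoff of mean plus 3 SD of all tested compounds, set per screening campaign, cut at about 20% in these data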;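 further: 0% = DMSO wells and 100% = biotin wells as full block of FRET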
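Test system – NR2E3–RetCOR corepressor complex · Quantity – NR2E3 fusion 1.35 nM · Buffer or medium – Tris pH 7.5 · Incubation – Compound–protein incubation for 5 h at 4 °C · Technique – TR-FRET, Eu(K)-anti-GST donor, streptavidin-D2 acceptor, ex 340, em 617/671 nm · Evaluation – percent inhibition of 671/617 nm emission ratio versus biotin and DMSO controls · Plate – 1536-well format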
PKA-R2B activ: activators of human PKA-R2B complex. P22694+P31323. PKA-R2B holoenzyme dissociation, Cy5-IP20 fluorescence polarization; R2B truncated from residue 108, S112A mutant; 0% DMSO only, 100% 113 µM cGMP. activation, % at 11.4 µM. actives 0.079% (n = 340,000);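 active means activation above a cutoff set at the mean over all compounds plus 3 SD, cut at about 18% in these data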;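 further: higher means more holoenzyme dissociation and a rise in polarization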
PG9 binder: PG9 antibody binding by small molecule | AID 624416 | TR-FRET gp120-PG9 antibody binding | inhibition, % at 6.7 µM | actives 0.43% (n = 360,000); in the data active means inhibition above about 8.5%
PKA-R1A activ: activates the PKA-R1A holoenzyme complex. P00514+P68181. PKA-R1A dissociation, Cy5-IP20 fluorescence polarization; scaled: DMSO 0%, 113 µM cGMP 100%. activation, % at 11.4 µM. actives 0.083% (n = 340,000). AID 504707;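 active means percent activation above the mean of all tested compounds plus 3 SD, cut at about 19% in these data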;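 further: higher means more PKAc released from R1A so a rise in polarization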
NR2E3 ag-2: agonists of human NR2E3 nuclear receptor. Q9Y5X4. CHO-S Gal4-NCOR/VP16-NR2E3 two-hybrid, luciferase. inhibition of corepressor binding, % at 3.98 µM. actives 0.35% (n = 360,000);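 active means inhibition above the mean of all tested compounds plus 3 SD, cut at about 70% in these data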;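 further: 0% = DMSO with NR2E3 transfected cells and 100% = cells lacking NR2E3 construct; higher means lower luciferase signal from less NR2E3 corepressor binding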
NR2E3 ag confirm: confirmation of human NR2E3 nuclear receptor agonists; shares compounds with NR2E3 ag-1; cell-free NR2E3 corepressor release, TR-FRET, 5 h; activation (reported as inhibition), % at 3.98 µM; actives 39% (n = 360); in the data active means activation above about 20%
PPARg-NCOR2 ag: counter-screen for NR2E3 agonists: human PPARgamma-NCOR2 interaction agonists; shares compounds with NR2E3 ag-1; TR-FRET PPARg-NCOR2 coregulator interaction, biochemical; inhibition, % at 3.98 µM; actives 45% (n = 360); in the data active means inhibition above about 20%;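 further: 0% = DMSO vehicle and 100% = wells without protein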
Numbers without * were called inactive; . = no result given. Most compounds without a hit are left out; they make up all but 1.6% or so of the library.

SMILES	Rev-erbA mod	NR2E3 ag-1	PKA-R2B activ	PG9 binder	PKA-R1A activ	NR2E3 ag-2	NR2E3 ag confirm	PPARg-NCOR2 ag
NC(=O)c1ccc(N2CCN(c3ccccc3O)CC2)c([N+](=O)[O-])c1	-2	-5	-3	-3	7	16	.	.
CN1CCCN(C(=O)C2CCCN(C(=O)c3ccc4c(c3)NC(=O)CS4)C2)CC1 (configuration not stated)	-4	.	.	.	.	.	.	.
CN1CC(O)([C@H](Cc2ccccc2)NC(=O)OC(C)(C)C)OCC1C(=O)NCc1cccc2ccccc12 (some centres not stated)	8	.	.	.	.	.	.	.
O=S(=O)(Nc1nc2cc3c(cc2nc1Cl)OCCO3)c1ccccc1	-6	30*	-1	2	-14	-17	11	14
Cc1ccc(C(=O)N2CCC[C@@H]2C(=O)N2CCC[C@H]2C(=O)NCc2ccccc2)cc1	4	.	.	1	.	.	.	.
COc1cc(O)c(C(CC(=O)N2CCC(C)CC2)c2ccc3c(c2)OCO3)c(OC)c1 (configuration not stated)	-4	.	.	.	.	.	.	.
c1ccc(-n2ncc3c2ncn2nc(-c4ccco4)nc32)cc1	-7	48*	-6	0	-4	-96	18	59*
CCCCN1CCN(C2=Nc3ccccc3Sc3ccccc32)CC1	0	.	.	.	.	.	.	.
Cn1c2ccccc2c(=O)c2c(=O)n(Cc3ccco3)c(-c3ccc(F)cc3)nc21	-9	34*	-5	-1	-1	-12	8	8
Cc1nn(-c2ccccc2)c2sc(C(=O)N3CCN(Cc4ccc(F)cc4)CC3)cc12	2	.	.	.	.	.	.	.
Cc1ccc(C(=O)C2=C(O)C(=O)N(CCCn3ccnc3)C2c2ccc(OC(C)C)cc2)o1 (configuration not stated)	-3	28*	-6	41*	-1	-8	5	3
Nc1nnc2cc(Br)ccc2n1	5	.	5	-1	-2	-7	.	.
COc1cccc2cc(C(=O)C3=C(O)C(=O)N(c4cc(C)on4)C3c3cccs3)oc12 (configuration not stated)	1	33*	4	4	6	-10	36*	42*
COc1cc2c(cc1NC(=O)CSc1nnc(-c3ccccc3F)n1-c1ccc(C)cc1)oc1ccccc12	5	.	.	.	.	.	.	.
CCCCc1nnc(NC(=O)CSc2nc(O)c(Cc3ccccc3)c(=O)[nH]2)s1	1	26*	-3	0	-10	27	-6	-5
N#Cc1c(NC(=O)c2ccc(Br)o2)n(-c2ccccc2)c2nc3ccccc3nc12	1	24*	3	0	-9	2	38*	54*
CCN(CC)c1ccc(/C=N/Nc2ccc(C)cc2)c(O)c1	-3	1	-3	-1	6	-8	.	.
C=CCN1C(=O)c2cccc3c(Br)ccc(c23)C1=O	1	7	1	2	11	0	.	.
COc1ccc(Cn2c(NC(=O)c3ccccc3)nc(Cc3ccccc3)c2Cc2ccccc2)cc1	3	.	.	.	.	.	.	.
COc1cccc(CC(=O)O[C@@H]2CCC[C@@]3(C(=O)N(Cc4ccccc4)c4ccccc43)[C@H]2NC(=O)CCc2ccccc2)c1	7	.	.	.	.	.	.	.
CCCCN1C(=O)NC2NC(=O)NC21 (configuration not stated)	-2	37*	0	0	0	-27	15	-10

Screening results as filed in PubChem BioAssay.
